The values that follow come from PubChem BioAssay AID488948 (Broad Institute, 2010).

The nature of assay [1]: caspase-3/7 activation in unprimed MEWO cells, dose response, counter-screen for Bcl2-A1 inhibitor project, cell-based, caspase-Glo luminescence, dry powder (AID 488948). Particulars: MEWO unprimed cells, caspase-3/7 Glo luminescence, 3 h, stronger effect = higher value. The procedure, abridged: (§1)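 Assay system: unprimed A1-expressing MEWO cells; quantity: 2500 cells per well; medium: RPMI-1640, 10% fetal bovine serum; dosing: compound added by pin transfer, day after plating; schedule: 3 h compound exposure (37 °C), 1 h reagent (RT); detection: CaspaseGlo luminescence after 1 h at room temperature; read-out: caspase activation from luminescent signal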
(In general: A counterscreen serves to expose hits that act by an unwanted route or on another target.)

Assay [2] concerns MEWO unprimed cells, caspase-3/7 Glo luminescence, 3 h. The description is as above. The procedure, abridged: as §1

Inconclusive results are not listed. Calls of active or inactive are those of the source.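 The calls were made as follows: active = compounds raising caspase signal whose fitted AC50 is at or under a set limit scaled from top dose; inconclusive = flat fit at middling activation, or poor curve fit; inactive = the rest.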

As for `C=C1[C@@H](C)[C@H]2[C@H](Cc3ccccc3)NC(=O)[C@]23OC(=O)/C=C\[C@H](O)CCC[C@@H](C)C/C=C/[C@H]3[C@@H]1O`, the max caspase activation in assay [1] (at 2.6 µM) was 2.11% (inactive). In the case of `Cc1cc(C(=O)CCl)c(C)n1CCc1ccc(Cl)cc1`, in assay [2], the AC50 (in general, the midpoint of the concentration-response curve, whichever way the signal moves) was 18.4 µM. For `Nc1nc(F)nc2c1ncn2[C@@H]1O[C@H](CO)[C@@H](O)[C@H]1O`, the max caspase activation in assay [1] (at 0.1 µM) was 2.46% (inactive). Consider `COc1ccc(N(C(=O)CCl)C(C(=O)NCCc2ccccc2)c2cccs2)cc1Cl` (centres undefined), for which the AC50 in assay [2] was 15.6 µM.

Take `O=C(CCl)N=c1sccn1Cc1ccccc1Cl`: the AC50 in assay [2] was > 150 µM (inactive). Regarding `Cc1ccc(Sc2c([N+](=O)[O-])c(=O)n(C)c3ccccc23)cc1`, the max caspase activation in assay [1] (at 100 µM) is 3.9% (inactive). For the compound `CC(C)(C)n1nc(-c2ccc(Cl)cc2)c2c(N)ncnc21`, the max caspase activation in assay [1] (at 150 µM) is 4.52% (inactive). Consider `CCc1nnc(NC(=O)c2nc(S(=O)(=O)Cc3ccccc3)ncc2Cl)s1`, for which the max caspase activation in assay [1] (at 0.068 µM) is -1.73% (inactive). `COc1cccc(C(=O)C(C#N)=C(SC)SC)c1`: the max caspase activation in assay [1] (at 150 µM) was -3.79% (inactive). On to `CCSc1nnc(NC(=O)c2nc(S(=O)(=O)Cc3ccc(F)cc3)ncc2Cl)s1`, for which the max caspase activation in assay [1] (at 150 µM) is -5.59% (inactive).

For the compound `Cc1c(CCOC(=O)c2ccc(N3CCOCC3)c([N+](=O)[O-])c2)sc[n+]1CC#N`, in assay [2], the AC50 was > 100 µM (inactive). For the compound `Cn1c(=NC(=O)CCl)sc2ccccc21`, the max caspase activation in assay [1] (at 0.068 µM) was -1.67% (inactive).

Take `CC(=O)N[C@H]1[C@H](O[C@H]2CC[C@@]3(C)C(CC[C@]4(C)C3CC=C3[C@@H]5CC(C)(C)CC[C@]5(C(=O)OC5OCC(O)C(O)C5O)C(O)C[C@]34C)C2(C)C)O[C@H](COC2OCC(O)C(OC3OCC(O)C(O)C3O)C2O)[C@@H](O[C@@H]2O[C@@H](C)[C@H](O)[C@@H](O)[C@H]2O[C@@H]2O[C@@H](C)[C@H](O)[C@@H](O)[C@H]2O)[C@@H]1O` (some centres undefined): in assay [1] (at 135 µM), the max caspase activation was -2.6% (inactive).

In the case of `Cc1ccc(CS(=O)(=O)c2ncc(Cl)c(C(=O)Nc3nnc(C(C)C)s3)n2)cc1`, the max caspase activation in assay [1] (at 100 µM) is -3.83% (inactive). In the case of `Cc1cccc(CS(=O)(=O)c2ncc(Cl)c(C(=O)Nc3nnc(C(C)C)s3)n2)c1`, the max caspase activation in assay [1] (at 150 µM) is -3.23% (inactive). As for `CCOC(=O)CSC1=N/C(=C/c2ccc(-n3cncn3)cc2)C(=O)N1C(C)=O`, the AC50 in assay [2] is > 150 µM (inactive). Turning to `O=C(Oc1cccc(/C=N/Nc2nc(Nc3ccccc3)nc(N3CCOCC3)n2)c1)c1ccco1`, in assay [1] (at 68 µM), the max caspase activation was 2.05% (inactive). Consider `COc1cc(/C=C(/C#N)c2nc3ccccc3[nH]2)ccc1OCC(=O)Nc1ccccc1C(C)C`, for which the max caspase activation in assay [1] (at 9 µM) is 2.17% (inactive).

As to `C/C1=C/C(=O)O[C@@H]2C[C@@H](CC[C@H](C)/C=C\CC1)O[C@@](O)(C1CSC(=O)N1)C2` (some centres undefined), the max caspase activation in assay [1] (at 46 µM) was 1.79% (inactive).
